Laboratory results reported in ChEMBL document CHEMBL1147951, “Synthesis and antimicrobial activity of symmetrical two-tailed dendritic tricarboxylato amphiphiles” (2007).
Converted amounts (≈) assume the structure as drawn.

Legend:
Format in all cases: functional
Escherichia coli = test: Antimicrobial activity against Escherichia coli by broth microdilution assay
Outline: (§1)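 Strains were E. coli strain C (ATCC 13706) and K. pneumoniae ATCC 4352, grown from a single colony in 1/10-strength BHI broth + 0.2% sucrose and adjusted with buffered saline gelatin to McFarland No. 1. Twofold dilution series of compound in triethanolamine/water used doubled medium and inoculum volumes. Plates were incubated at 37 °C and turbidity was scored visually on day 7. MIC, run in triplicate, was the lowest concentration giving a prominent visible turbidity decrease.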

Micrococcus luteus = test: Antimicrobial activity against Micrococcus luteus by broth microdilution assay
Outline: (§2)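 Compounds were dissolved in aqueous triethanolamine (stock pH 8–9) and serially diluted twofold in 1/10-strength BHI broth + 0.2% sucrose. Inocula were adjusted with buffered saline gelatin to McFarland No. 1; for A. niger, spores were scraped from PDA. Plates were incubated at 30 °C and turbidity was scored visually on day 4. MIC, run in triplicate, was the lowest concentration giving a prominent visible decrease in turbidity.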

Aspergillus niger = test: Antimicrobial activity against Aspergillus niger by broth microdilution assay; outline: as §2
Cryptococcus neoformans = test: Antimicrobial activity against Cryptococcus neoformans by broth microdilution assay; outline: as §2
Saccharomyces cerevisiae = test: Antimicrobial activity against Saccharomyces cerevisiae by broth microdilution assay; outline: as §2
Candida albicans = test: Antimicrobial activity against Candida albicans by broth microdilution assay; outline: as §2
Staphylococcus aureus [1] = test: Antimicrobial activity against Staphylococcus aureus by broth microdilution assay
Outline: (§3)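 Twofold dilution series of amphiphile (dissolved in aqueous triethanolamine, pH 8–9) in 1/10-strength Brain Heart Infusion Broth with 0.2% sucrose. Inoculum from a single-colony broth culture, diluted with buffered saline gelatin to No. 1 McFarland turbidity. Incubated at 30 °C; turbidity scored visually on day 4. MIC = lowest concentration giving a prominent visible decrease in turbidity; triplicate.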

Klebsiella pneumoniae = test: Antimicrobial activity against Klebsiella pneumoniae by broth microdilution assay; outline: as §1
[2] = test system: Mycolicibacterium smegmatis; test: Antimicrobial activity against Mycobacterium smegmatis by broth microdilution assay
Outline: (§4)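 Strains were L. plantarum ATCC 14917, precultured in TSB, and M. smegmatis ATCC 607, precultured in Middlebrook 7H9. Inocula were diluted with buffered saline gelatin to McFarland No. 1. Twofold dilutions of compound in aqueous triethanolamine were made in 1/10-strength BHI broth + 0.2% sucrose and mixed with an equal volume of inoculum. Plates were incubated at 30 °C and scored visually for turbidity on day 4. MIC was determined in triplicate.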

[3] = test system: Lactiplantibacillus plantarum; test: Antimicrobial activity against Lactobacillus plantarum by broth microdilution assay; outline: as §4
Staphylococcus aureus [4] = test: Antimicrobial activity against methicillin-resistant Staphylococcus aureus by broth microdilution assay; outline: as §3

| Structure (SMILES) | MIC (Escherichia coli) | MIC (Micrococcus luteus) | MIC (Aspergillus niger) | MIC (Cryptococcus neoformans) | MIC (Saccharomyces cerevisiae) | MIC (Candida albicans) | MIC (Staphylococcus aureus [1]) | MIC (Klebsiella pneumoniae) | MIC [2] | MIC [3] | MIC (Staphylococcus aureus [4]) |
| --- | --- | --- | --- | --- | --- | --- | --- | --- | --- | --- | --- |
| CCCCCCCCCCCC(CCCCCCCCCCC)NC(=O)NC(CCC(=O)O)(CCC(=O)O)CCC(=O)O | 2500 µM (≈ 1530 µg/mL) | > 10000 µM | 10000 µM (≈ 6130 µg/mL) | 7.2 µM (≈ 4.41 µg/mL) | 1300 µM (≈ 797 µg/mL) | > 10000 µM | > 10000 µM | > 10000 µM | 640 µM (≈ 392 µg/mL) | 10000 µM (≈ 6130 µg/mL) | – |
| CCCCCCCCN(CCCCCCCC)C(=O)NC(CCC(=O)O)(CCC(=O)O)CCC(=O)O | 760 µM (≈ 391 µg/mL) | 3000 µM (≈ 1540 µg/mL) | 380 µM (≈ 196 µg/mL) | 550 µM (≈ 283 µg/mL) | 380 µM (≈ 196 µg/mL) | 190 µM (≈ 97.8 µg/mL) | > 12000 µM | > 1100 µM | 1500 µM (≈ 772 µg/mL) | 1500 µM (≈ 772 µg/mL) | 3000 µM (≈ 1540 µg/mL) |
| CCCCCCCCCN(CCCCCCCCC)C(=O)NC(CCC(=O)O)(CCC(=O)O)CCC(=O)O | 1400 µM (≈ 760 µg/mL) | 12000 µM (≈ 6510 µg/mL) | 5800 µM (≈ 3150 µg/mL) | 260 µM (≈ 141 µg/mL) | 720 µM (≈ 391 µg/mL) | > 12000 µM | > 12000 µM | > 1000 µM | 1400 µM (≈ 760 µg/mL) | 12000 µM (≈ 6510 µg/mL) | 12000 µM (≈ 6510 µg/mL) |
| CCCCCCCCCCN(CCCCCCCCCC)C(=O)NC(CCC(=O)O)(CCC(=O)O)CCC(=O)O | 2700 µM (≈ 1540 µg/mL) | 11000 µM (≈ 6280 µg/mL) | 11000 µM (≈ 6280 µg/mL) | 62 µM (≈ 35.4 µg/mL) | 2700 µM (≈ 1540 µg/mL) | > 11000 µM | > 11000 µM | > 1000 µM | 680 µM (≈ 388 µg/mL) | 11000 µM (≈ 6280 µg/mL) | 11000 µM (≈ 6280 µg/mL) |
| CCCCCCCCCC(CCCCCCCCC)NC(=O)NC(CCC(=O)O)(CCC(=O)O)CCC(=O)O | 350 µM (≈ 195 µg/mL) | > 11000 µM | 2800 µM (≈ 1560 µg/mL) | 64 µM (≈ 35.6 µg/mL) | 2800 µM (≈ 1560 µg/mL) | > 11000 µM | – | > 11000 µM | 350 µM (≈ 195 µg/mL) | 5600 µM (≈ 3120 µg/mL) | – |
| CCCCCCCCCCC(CCCCCCCCCC)NC(=O)NC(CCC(=O)O)(CCC(=O)O)CCC(=O)O | 2700 µM (≈ 1580 µg/mL) | > 11000 µM | 11000 µM (≈ 6430 µg/mL) | 15 µM (≈ 8.77 µg/mL) | 2700 µM (≈ 1580 µg/mL) | > 11000 µM | – | > 11000 µM | 330 µM (≈ 193 µg/mL) | 5300 µM (≈ 3100 µg/mL) | – |
| CCCCCCCCCCCCCCCCCCNC(=O)NC(CCC(=O)O)(CCC(=O)O)CCC(=O)O | 130 µM (≈ 70.6 µg/mL) | > 12000 µM | 1400 µM (≈ 760 µg/mL) | 90 µM (≈ 48.8 µg/mL) | 130 µM (≈ 70.6 µg/mL) | 1400 µM (≈ 760 µg/mL) | 1400 µM (≈ 760 µg/mL) | 260 µM (≈ 141 µg/mL) | 33 µM (≈ 17.9 µg/mL) | 1400 µM (≈ 760 µg/mL) | 720 µM (≈ 391 µg/mL) |
| CCCCCCCCCCCCCCCCCCCCCCNC(=O)NC(CCC(=O)O)(CCC(=O)O)CCC(=O)O | 120 µM (≈ 71.9 µg/mL) | > 10000 µM | 5200 µM (≈ 3110 µg/mL) | 5200 µM (≈ 3110 µg/mL) | 30 µM (≈ 18 µg/mL) | 2600 µM (≈ 1560 µg/mL) | 1300 µM (≈ 779 µg/mL) | 470 µM (≈ 281 µg/mL) | 120 µM (≈ 71.9 µg/mL) | 950 µM (≈ 569 µg/mL) | 1300 µM (≈ 779 µg/mL) |
| CCCCCCCN(CCCCCCC)C(=O)NC(CCC(=O)O)(CCC(=O)O)CCC(=O)O | 3200 µM (≈ 1560 µg/mL) | 6400 µM (≈ 3110 µg/mL) | 800 µM (≈ 389 µg/mL) | 1200 µM (≈ 584 µg/mL) | 800 µM (≈ 389 µg/mL) | 1600 µM (≈ 779 µg/mL) | > 13000 µM | > 1200 µM | 3200 µM (≈ 1560 µg/mL) | 6400 µM (≈ 3110 µg/mL) | 3200 µM (≈ 1560 µg/mL) |
| CCCCCCCCCCCCCCCCNC(=O)NC(CCC(=O)O)(CCC(=O)O)CCC(=O)O | 140 µM (≈ 72.1 µg/mL) | > 12000 µM | 3000 µM (≈ 1540 µg/mL) | 47 µM (≈ 24.2 µg/mL) | 550 µM (≈ 283 µg/mL) | 47 µM (≈ 24.2 µg/mL) | 760 µM (≈ 391 µg/mL) | 280 µM (≈ 144 µg/mL) | 140 µM (≈ 72.1 µg/mL) | 6100 µM (≈ 3140 µg/mL) | 6100 µM (≈ 3140 µg/mL) |
| CCCCCCCCCCCCC(CCCCCCCCCCCC)NC(=O)NC(CCC(=O)O)(CCC(=O)O)CCC(=O)O | 2400 µM (≈ 1540 µg/mL) | > 9800 µM | 9800 µM (≈ 6280 µg/mL) | 6.9 µM (≈ 4.42 µg/mL) | 610 µM (≈ 391 µg/mL) | > 9800 µM | > 9800 µM | > 9800 µM | 1200 µM (≈ 769 µg/mL) | 9800 µM (≈ 6280 µg/mL) | – |
| CCCCCCCCCCCCCCCCCCCCNC(=O)NC(CCC(=O)O)(CCC(=O)O)CCC(=O)O | 62 µM (≈ 35.4 µg/mL) | > 11000 µM | 680 µM (≈ 388 µg/mL) | 2700 µM (≈ 1540 µg/mL) | 120 µM (≈ 68.5 µg/mL) | 2700 µM (≈ 1540 µg/mL) | 1400 µM (≈ 799 µg/mL) | 250 µM (≈ 143 µg/mL) | 62 µM (≈ 35.4 µg/mL) | 1400 µM (≈ 799 µg/mL) | 1400 µM (≈ 799 µg/mL) |
| CCCCCCCCCCCN(CCCCCCCCCCC)C(=O)NC(CCC(=O)O)(CCC(=O)O)CCC(=O)O | 2600 µM (≈ 1560 µg/mL) | 10000 µM (≈ 5990 µg/mL) | 10000 µM (≈ 5990 µg/mL) | > 950 µM | 5200 µM (≈ 3110 µg/mL) | > 10000 µM | > 10000 µM | > 950 µM | 650 µM (≈ 389 µg/mL) | 10000 µM (≈ 5990 µg/mL) | 10000 µM (≈ 5990 µg/mL) |
| CCCCCCCC(CCCCCCC)NC(=O)NC(CCC(=O)O)(CCC(=O)O)CCC(=O)O | 3100 µM (≈ 1550 µg/mL) | > 12000 µM | 6200 µM (≈ 3100 µg/mL) | 1100 µM (≈ 551 µg/mL) | 6200 µM (≈ 3100 µg/mL) | 3100 µM (≈ 1550 µg/mL) | – | > 12000 µM | 3100 µM (≈ 1550 µg/mL) | 6200 µM (≈ 3100 µg/mL) | – |
| CCCCCCCCC(CCCCCCCC)NC(=O)NC(CCC(=O)O)(CCC(=O)O)CCC(=O)O | 1500 µM (≈ 793 µg/mL) | > 12000 µM | 5900 µM (≈ 3120 µg/mL) | 270 µM (≈ 143 µg/mL) | 3000 µM (≈ 1590 µg/mL) | 740 µM (≈ 391 µg/mL) | – | > 12000 µM | 1500 µM (≈ 793 µg/mL) | 5900 µM (≈ 3120 µg/mL) | – |
| CCCCCCCCCCCCCCNC(=O)NC(CCC(=O)O)(CCC(=O)O)CCC(=O)O | 290 µM (≈ 141 µg/mL) | > 13000 µM | 6400 µM (≈ 3110 µg/mL) | 1600 µM (≈ 779 µg/mL) | 580 µM (≈ 282 µg/mL) | 1600 µM (≈ 779 µg/mL) | 6400 µM (≈ 3110 µg/mL) | 290 µM (≈ 141 µg/mL) | 580 µM (≈ 282 µg/mL) | 6400 µM (≈ 3110 µg/mL) | 6400 µM (≈ 3110 µg/mL) |
